Source: PubChem BioAssay
The list is not random: actives were taken first. Their share in the collection is about 2.2%.
FLuc inhib CS: inhibits firefly luciferase, flagging false hits in luciferase inhibition screens. P08659. ATPLite firefly luciferase biochemical luminescence, 10 min. inhibition, % at 10 µM. 200,000 compounds, 1.5% hits;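 active = inhibition above about 50% when tested at 10 µM, limit read from the data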
APP 5'UTR act: APP 5'UTR luciferase reporter activation | SH-SY5Y APP 5'UTR luciferase reporter, luminescence; zero percent = DMSO vehicle wells | activation, % at 2 µM | 190,000 compounds, 1% hits | AID 1276;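 active = activation above a set limit, based on mean plus 3 SD of controls, cut at about 140% in these data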
C8 TRAIL sens: sensitizes caspase-8 expressing cells to TRAIL. NB7+C8 cells + TRAIL, ATPlite viability luminescence. inhibition (viability loss, TRAIL sensitization), % at 10 µM. 360,000 compounds, 1% hits. AID 624354;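 active = compounds causing at least 50% loss of cell viability in the single-dose screen, relative to plate controls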
PPC-1+TRAIL kill: compounds killing PPC-1 cancer cells with TRAIL present (potentiator screen, no TRAIL-free arm); 220,000 compounds, 0.41% hits; cell killing (% activity), % at 4 µM or 5 µM; PPC-1 cells + TRAIL, ATPLite viability luminescence;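 active = cell killing above 50% in the first pass at 4 µM, then a duplicate retest at 5 µM averaging 50% or more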;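 also: plate controls were cells with TRAIL plus DMSO for no effect and medium-only wells lacking cells for full effect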
FLuc stim CS: affects firefly luciferase, flagging false hits in luciferase stimulation screens; AID 1027; ATPlite luciferase biochemical, luminescence, 10 min; 0 = ATP-free wells, 1 = DMSO control; 200,000 tested, under 10 active; activation factor at 10 µM; P08659;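 active = luciferase activation factor, scaled between plate controls, of at least 2 with compound at 10 µM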
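System: luciferase plus luciferin reagent, cell-free; medium: PBS as buffer for the ATP substrate; dosing: test compounds dosed from 2 mM stocks in 100% DMSO; timing: 10 min post-reagent at room temperature; measured by: luminescence measurement of luciferase light output; evaluation: luciferase activation, seen as luminescence increase over controls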
NF-kB neuron act: NF-kB expression increase, human neuronal cells. NF-kB reporter expression; hits give high values. fold change at 12.5 µM. AID 1239. 190,000 compounds, 1.6% hits; in the data active = fold change above about 3.3
PPC1 cytotox: PPC-1 cell cytotoxicity; AID 1447; shares compounds with PPC-1+TRAIL kill; 1,200 compounds, 50% hits; cytotoxicity, % at 5 µM; PPC-1 viability, ATPlite luminescence, overnight;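 active = reconfirmed compounds whose average cytotoxicity reaches 50% or more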;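 also: 0% = DMSO-treated cells and 100% = wells holding medium but no cells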
* = called active by the depositor.

For CC(=O)Nc1cccc(-c2nc3ccc(NC(C)=O)cc3s2)c1 the results were FLuc inhib CS 66*, APP 5'UTR act 71, C8 TRAIL sens 48, PPC-1+TRAIL kill 38, FLuc stim CS 0.3, NF-kB neuron act 1.8 and PPC1 cytotox 28.
For Cc1cccc(C(=O)Nc2ccc(O)cc2C(=O)O)c1 the results were FLuc inhib CS 24, APP 5'UTR act -10, C8 TRAIL sens 2, PPC-1+TRAIL kill 2, FLuc stim CS 0.8 and NF-kB neuron act 0.95.
`COC(=O)Cc1ccc(OC2(C)CCN(Cc3ccccc3OC(F)F)C2)cc1` (stereo not given) gave C8 TRAIL sens -1.
For CCc1ccn2cc(-c3cc(-c4ccccc4)no3)nc2c1 the results were C8 TRAIL sens 90*, PPC-1+TRAIL kill 81* and PPC1 cytotox 80*.
CCCCn1c(=O)[nH]c(=O)c2c1nc(CN1C(=O)c3ccccc3S1(=O)=O)n2CCC was read as FLuc inhib CS -8, APP 5'UTR act 19, C8 TRAIL sens -7, PPC-1+TRAIL kill 41, FLuc stim CS 1.1 and NF-kB neuron act 0.75.
`Cc1cc(N=Nc2ccc(C)c(N=Nc3cc(C)c(N)cc3N)c2)c(N)cc1N` gave C8 TRAIL sens 51*, PPC-1+TRAIL kill 64* and PPC1 cytotox 63*.
For O=C(Nc1nc(=O)c2ccccc2s1)c1ccc(F)cc1 the results were FLuc inhib CS 54*, APP 5'UTR act -3, C8 TRAIL sens 55*, PPC-1+TRAIL kill 18, FLuc stim CS 0.5 and NF-kB neuron act 3.3.
`CCCNC(=O)C1(C)CCN(C(=O)Cc2ccc(OC)c(OC)c2)C1` (stereo not given) gave C8 TRAIL sens -13.
For ClC1=CN(C2=NCCC2)CC1 the results were C8 TRAIL sens -6.
Screening CN(C)c1ccc(C(O)Cc2nc3ccccc3n2C)cc1 (stereo not given) returned C8 TRAIL sens 17.
For Cn1nnc2cc(NC(=O)Nc3ccccc3F)ccc21 the results were C8 TRAIL sens 33.
`Cn1cc(CC(=O)N2CCN(c3ccc(Cl)cc3)CC2)c2ccccc21` gave FLuc inhib CS -2, APP 5'UTR act 0, C8 TRAIL sens -19, PPC-1+TRAIL kill -8, FLuc stim CS 1, NF-kB neuron act 0.88 and PPC1 cytotox 3.
COc1cccc(NC(=O)Nc2ccc3c(c2)nc(C)n3C)c1 was read as FLuc inhib CS 92*, APP 5'UTR act 112, C8 TRAIL sens 82*, PPC-1+TRAIL kill 75*, FLuc stim CS 0.1, NF-kB neuron act 5.7* and PPC1 cytotox 72*.
COc1ccccc1Cc1c(C(C)(C)C)nc2c3ccccc3ccn12 was read as C8 TRAIL sens 6.
Screening O=C(Nc1ccc(F)cc1)C(c1ccnc2ccccc12)N1CCN(CC(=O)N2CCCC2)CC1 (stereo not given) returned C8 TRAIL sens -7.
For COc1cccc(N2CCN(c3ncnc4c3[nH]c3ccc(F)cc34)CC2C)c1 (stereo not given) the results were FLuc inhib CS -8, APP 5'UTR act -27, C8 TRAIL sens 95*, PPC-1+TRAIL kill 63*, FLuc stim CS 1.1, NF-kB neuron act 0.11 and PPC1 cytotox 63*.
For Fc1ccc(CO/N=C/C2=C(Cl)c3ccccc3CC2)cc1 the results were FLuc inhib CS -3, APP 5'UTR act 2, C8 TRAIL sens -6, PPC-1+TRAIL kill 3, FLuc stim CS 1, NF-kB neuron act 1.1 and PPC1 cytotox -5.
For COC(=O)c1ccc(C(=O)NC(=S)Nc2nc3c(s2)CCCC3)cc1 the results were FLuc inhib CS -4, APP 5'UTR act 22, C8 TRAIL sens 13, PPC-1+TRAIL kill -7, FLuc stim CS 1 and NF-kB neuron act 1.7.
